Experimental data as given in ChEMBL document CHEMBL2169849, “Identification of antischistosomal leads by evaluating bridged 1,2,4,5-tetraoxanes, alphaperoxides, and tricyclic monoperoxides” (J Med Chem, 2012).

Experiments:
Schistosoma mansoni [1] = experiment: Antischistosomal activity against Schistosoma mansoni NTS incubated for 72 hrs; type: functional, organism-based
Summary of the method: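 NTS from mechanically transformed cercariae (Liberian strain), 100 per well in Medium 199 + 5% iFCS, penicillin/streptomycin, preincubated 12–24 h at 37°C, 5% CO2. Exposed to 0.37–90 μg/ml (threefold steps) for 72 h. Scored microscopically on a viability scale (death, motility, morphology). DMSO control; duplicates, at least three experiments; IC50 from viability scores.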

Schistosoma mansoni [2] = experiment: Antischistosomal activity against adult Schistosoma mansoni schistosomes incubated for 72 hrs; type: functional, organism-based
Schistosoma mansoni [3] = experiment: Antischistosomal activity against adult Schistosoma mansoni infected NMRI mouse adult infection model assessed as reduction in total worm burden at 400 mg/kg administered as single dose starting from 49 days post infection; type: functional; set-up: scale not given: the % may be the effect or the level left
Summary of the method: (§1)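 Mice infected subcutaneously with ~100 S. mansoni cercariae (Liberian strain). At day 49 post infection, groups of 4 NMRI mice received a single oral 400 mg/kg dose; 8–10 untreated controls. Total and female worm burden reductions calculated against untreated controls.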

[4] = Selectivity index, ratio of IC50 for rat L6 cells to IC50 for adult Schistosoma mansoni schistosomes
Summary of the method: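 Ratio of L6 IC50 to adult S. mansoni IC50, both from the assays above.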

L6 = experiment: Cytotoxicity against rat L6 cells incubated for […] hrs by Alamar blue assay; type: cell-based
Schistosoma mansoni [5] = experiment: Antischistosomal activity against adult Schistosoma mansoni infected NMRI mouse adult infection model assessed as reduction in female worm burden at 400 mg/kg administered as single dose starting from 49 days post infection; type: functional; set-up: scale not given: the % may be the effect or the level left; summary of the method: as §1
Schistosoma mansoni [6] = experiment: Antischistosomal activity against adult Schistosoma mansoni schistosomes incubated for 72 hrs in presence of 120 uM Fe(3)-hemin; type: functional, organism-based
Summary of the method: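 Adult worm motility assay in RPMI 1640 + 5% iFCS at 1.1–30 μg/ml. Fe(III)-hemin held at 120 μM final throughout exposure; hemin stock 1.5 mM in dilute NaOH/PBS pH 7.4. Motility scored, IC50 determined at 72 h. At least three experiments.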

[7] = Selectivity index, ratio of IC50 for human MRC5 cells to IC50 for human HeLa cells; type: cell-based; conditions: MRC5 cells versus HeLa cells, read-out: Ratio IC50
Schistosoma mansoni [8] = experiment: Antischistosomal activity against adult Schistosoma mansoni infected NMRI mouse juvenile infection model assessed as reduction in female worm burden at 400 mg/kg administered as single dose starting from 21 days post infection; type: functional; set-up: scale not given: the % may be the effect or the level left
Summary of the method: (§2)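 Juvenile model: NMRI mice infected with ~100 cercariae were given a single oral 400 mg/kg dose on day 21 post infection. Dissected four weeks after treatment, worms sexed and counted. Total and female burden reductions calculated against untreated controls.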

MRC5 = experiment: Cytotoxicity against human MRC5 cells incubated for 48 hrs by resazurin dye reduction assay; type: cell-based; conditions: MRC5, 48 h
Schistosoma mansoni [9] = experiment: Antischistosomal activity against adult Schistosoma mansoni infected NMRI mouse juvenile infection model assessed as reduction in total worm burden at 400 mg/kg administered as single dose starting from 21 days post infection; type: functional; set-up: scale not given: the % may be the effect or the level left; summary of the method: as §2
HeLa = experiment: Cytotoxicity against human HeLa cells incubated for 48 hrs by resazurin dye reduction assay; type: cell-based

Row | SMILES | IC50 (Schistosoma mansoni [1]) [µM] | IC50 (Schistosoma mansoni [2]) [µM] | also measured
1 | C[C@]12OO[C@](C)(OO1)C2CCC(=O)N1CCCCCC1 (stereo not given in full) | 5.5 | 50.1 | –
2 | C[C@]12OO[C@](C)(OO1)C2CCC(=O)NCCc1ccccc1 (stereo not given in full) | 6.1 | 65.6 | –
3 | C[C@]12OO[C@](C)(OO1)C2CCC(=O)N1CCCCC1 (stereo not given in full) | 6.6 | > 111 | –
4 | CC(c1ccc2ccccc2c1)C1[C@]2(C)OO[C@@]1(C)OO2 (stereo not given in full) | 7.1 | 35.5 | –
5 | C[C@]12OO[C@](C)(OO1)C2CCC(=O)NC1CCCCC1 (stereo not given in full) | 8.9 | 66.6 | –
6 | C[C@]12OO[C@](C)(OO1)C2CCC(=O)N1CCOCC1 (stereo not given in full) | 10.7 | 36.9 | –
7 | C[C@]12OO[C@](C)(OO1)C2CCC(=O)NCc1ccccc1 (stereo not given in full) | 10.9 | > 102 | –
8 | CCOC(=O)CNC(=O)CCC1[C@]2(C)OO[C@@]1(C)OO2 (stereo not given in full) | 11.7 | > 104 | –
9 | C[C@]12OO[C@](C)(OO1)C2CCC(=O)N1CCCC1 (stereo not given in full) | 13.9 | > 117 | –
10 | CC(C)NC(=O)CCC1[C@]2(C)OO[C@@]1(C)OO2 (stereo not given in full) | 25.6 | – | –
11 | CC12CCC3[C@@](C)(OO[C@]3(c3ccc(Br)cc3)O1)O2 | 1.7 | 8.7 | Activity (Schistosoma mansoni [3]): 31.3%; Ratio IC50 [4]: 0.9; IC50 (L6): 8.2 µM; Activity (Schistosoma mansoni [5]): 36.4%
12 | CCOC(=O)CCC12CCC3(C)O[C@]1(C)OO[C@]2(C)O3 | 3.5 | > 105 | IC50 (Schistosoma mansoni [6]): 92.2 µM
13 | Cc1ccc(CC23CCC4(C)O[C@]2(C)OO[C@]3(C)O4)cc1 | 4.5 | > 103 | Activity (Schistosoma mansoni [3]): 0%; Ratio IC50 [4]: >7.7; IC50 (L6): > 103 µM; IC50 (Schistosoma mansoni [6]): 13.4 µM; Activity (Schistosoma mansoni [5]): 0%
14 | C#CCC12CCC3(C)O[C@]1(C)OO[C@]2(C)O3 | 8.1 | 82.4 | –
15 | CC12CCC3(Cc4ccc([N+](=O)[O-])cc4)[C@@](C)(OO[C@]3(C)O1)O2 | 9 | 12.2 | Activity (Schistosoma mansoni [3]): 4.7%; Ratio IC50 [4]: >7.6; IC50 (L6): > 93 µM; Activity (Schistosoma mansoni [5]): 9.6%
16 | CC12CCC3[C@@](C)(OO[C@]3(C)O1)O2 | 9 | 19.2 | –
17 | CC12CCC3[C@@](C)(OO[C@]3(c3ccccc3)O1)O2 | 9.3 | 7.7 | Activity (Schistosoma mansoni [3]): 6.5%; Ratio IC50 [4]: 1.3; IC50 (L6): 10.3 µM; Activity (Schistosoma mansoni [5]): 15.2%
18 | CC12CCC3(Cc4ccccc4)[C@@](C)(OO[C@]3(C)O1)O2 | 13.4 | > 109 | –
19 | COc1ccc([C@]23OO[C@@]4(C)OC(C)(CCC42)O3)cc1 | 14.4 | 11.7 | Activity (Schistosoma mansoni [3]): 82.8%; selectivity ratio [7]: 2; Activity (Schistosoma mansoni [8]): 27.3%; Ratio IC50 [4]: 4.9; IC50 (L6): 58.3 µM; Activity (Schistosoma mansoni [5]): 82.9%; IC50 (MRC5): 12.4 µM; Activity (Schistosoma mansoni [9]): 18.9%; IC50 (HeLa): 6 µM
20 | C=CCC12CCC3(C)O[C@]1(C)OO[C@]2(C)O3 | 15.6 | – | –
21 | CC12CCC3[C@@](C)(OO[C@]3(c3ccc(Cl)cc3)O1)O2 | 16 | – | –
22 | CCCCC12CCC3(C)O[C@]1(C)OO[C@]2(C)O3 | 22.3 | – | –
23 | CC12CCC3(CC4CO4)[C@@](C)(OO[C@]3(C)O1)O2 (stereo not given in full) | 22.5 | – | –
24 | Cc1ccc([C@]23OO[C@@]4(C)OC(C)(CCC42)O3)cc1 | 45.3 | – | –
25 | CC12CCC3(C)[C@@](C)(OO[C@]3(C)O1)O2 | 180 | – | –
26 | CC12CCC3(CCC(=O)NC45CC6CC(CC(C6)C4)C5)[C@@](C)(OO[C@]3(C)O1)O2 | 213 | – | –
27 | CC12CCC3(CCC(=O)N4CCOCC4)[C@@](C)(OO[C@]3(C)O1)O2 | > 287 | – | –
28 | CC12CCC3(CCC(=O)O)[C@@](C)(OO[C@]3(C)O1)O2 | > 348 | – | –

Row | SMILES | IC50 (Schistosoma mansoni [1]) [µM] | IC50 (Schistosoma mansoni [2]) [µM] | also measured
29 | CC12CCC3(CCC#N)[C@@](C)(OO[C@]3(C)O1)O2 | > 376 | – | –
30 | C1COC(OOC23CC4CC(CC(C4)C2)C3)C1 (stereo not given) | > 126 | – | –
31 | CCOC(=O)CCC(OOC(C)(C)C)(C(C)=O)C(C)=O | > 104 | – | –
32 | CC(=O)C(C)(OOC(C)(C)C)C(C)=O | > 795 | – | –
33 | CCOC(=O)C(Cc1ccccc1)(OOC(C)(C)C)C(C)=O (stereo not given) | 15.1 | – | –
34 | CCCCC(OOC(C)(C)C)(C(C)=O)C(=O)OCC (stereo not given) | 26.5 | – | –
35 | CCOC(=O)C(CCC#N)(OOC(C)(C)C)C(C)=O (stereo not given) | > 111 | – | –
36 | CCOC(=O)C(Cc1ccccc1)(OOC(C)(C)C)C(=O)OCC | 14.6 | 59.1 | –
37 | CCOC(=O)C(C#N)(Cc1ccc(Cl)cc1)OOC(C)(C)C (stereo not given) | 9 | > 127 | –
38 | CCOC(=O)C(C#N)(CC(C)=O)OOC(C)(C)C (stereo not given) | 37.8 | – | –
39 | C=CCC(C#N)(OOC(C)(C)C)C(=O)OCC (stereo not given) | 43.2 | – | –
40 | CCOC(=O)C(C#N)(Cc1ccccc1)OOC(C)(C)C (stereo not given) | 67.7 | – | –
41 | CC(C)(C)OOC(C#N)(C#N)Cc1ccc(Cl)cc1 | 3.9 | 19.3 | IC50 (Schistosoma mansoni [6]): 17.9 µM
42 | CC(C)(C)OOC(C#N)(C#N)Cc1ccccc1 | 5 | 14.7 | Activity (Schistosoma mansoni [3]): 0%; Ratio IC50 [4]: 6.4; IC50 (L6): 99 µM; Activity (Schistosoma mansoni [5]): 0%
43 | COc1ccc(CC(C#N)(C#N)OOC(C)(C)C)cc1 | 8 | 40.6 | –
44 | CC(C)(C)OOC(C#N)(C#N)C1CCCC1 | 10.7 | 123 | –
45 | CCOC(=O)CC(C)C(C#N)(C#N)OOC(C)(C)C (stereo not given) | 157 | – | –
46 | CC(C)C(C#N)(C#N)OOC(C)(C)C | 293 | – | –
47 | C[C@]12OO[C@](C)(OO1)C2C12CC3CC(CC(C3)C1)C2 (stereo not given in full) | 0.1 | 0.3 | Activity (Schistosoma mansoni [3]): 75.4%; selectivity ratio [7]: 2; Activity (Schistosoma mansoni [8]): 50%; Ratio IC50 [4]: 5.7; IC50 (L6): 1.7 µM; Activity (Schistosoma mansoni [5]): 77.8%; IC50 (MRC5): 1.2 µM; Activity (Schistosoma mansoni [9]): 43.1%; IC50 (HeLa): 0.4 µM
48 | CC(c1ccc(Cl)cc1)C1[C@]2(C)OO[C@@]1(C)OO2 (stereo not given in full) | 0.4 | 35.5 | IC50 (Schistosoma mansoni [6]): 25.3 µM
49 | Cc1ccc(C(C)C2[C@]3(C)OO[C@@]2(C)OO3)cc1 (stereo not given in full) | 0.6 | 30.9 | IC50 (Schistosoma mansoni [6]): 41.2 µM
50 | C[C@]12OO[C@](C)(OO1)C2CCC(=O)NC12CC3CC(CC(C3)C1)C2 (stereo not given in full) | 0.8 | 33.3 | IC50 (Schistosoma mansoni [6]): 39.3 µM
51 | CC(c1ccc(Br)cc1)C1[C@]2(C)OO[C@@]1(C)OO2 (stereo not given in full) | 1 | 33.6 | IC50 (Schistosoma mansoni [6]): 47.7 µM
52 | CC(c1ccccc1)C1[C@]2(C)OO[C@@]1(C)OO2 (stereo not given in full) | 1.1 | 18.8 | Activity (Schistosoma mansoni [3]): 5%; Ratio IC50 [4]: 0.1; IC50 (L6): 2.2 µM; IC50 (Schistosoma mansoni [6]): 12.9 µM; Activity (Schistosoma mansoni [5]): 4.6%
53 | Cc1ccc(CC2[C@]3(C)OO[C@@]2(C)OO3)cc1 (stereo not given in full) | 1.2 | 40 | IC50 (Schistosoma mansoni [6]): > 127 µM
54 | C[C@H]1[C@H](OC(=O)CCC(=O)O)O[C@@H]2O[C@@]3(C)CC[C@H]4[C@H](C)CC[C@@H]1[C@@]24OO3 [ARTESUNATE] | 4.97 | 38.7 | selectivity ratio [7]: 2; Ratio IC50 [4]: 0.04; IC50 (L6): 1.5 µM; IC50 (Schistosoma mansoni [6]): 38.7 µM; IC50 (MRC5): 6.8 µM; IC50 (HeLa): 3.2 µM
55 | O=C(C1CCCCC1)N1CC(=O)N2CCc3ccccc3C2C1 (stereo not given) [PRAZIQUANTEL] | 2.2 | – | IC50 (L6): > 96 µM
